The values below come from ChEMBL document CHEMBL1132201, “Potent inhibition of Grb2 SH2 domain binding by non-phosphate-containing ligands” (J Med Chem, 1999).

Assay [1] concerns the target T1, Growth factor receptor-bound protein 2 (Homo sapiens, UniProt P62993). Description: Inhibition of Growth factor receptor bound protein 2 SH2 domain binding in plasmon resonance binding assay. The method, boiled down:
(§1)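 Biotin-DDPSpYVNVQ (SHC phosphopeptide) immobilized on SA5 streptavidin chips at 2 nM. Equilibrium Ru was read 20 s after flow ended and compared with binding without inhibitor to derive IC50. Two experiments on separate chips.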

The target in assay [2] is T1, Growth factor receptor-bound protein 2. The assay is described as follows: (§2) Inhibition of Grb2 SH2 domain binding in MDA-MB-453 human breast carcinoma cell lysates. A digest of the protocol:
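Lysates of serum-treated MDA-MB-453 cells were made in 1% Triton X-100/PBS with 0.2 mM NaVO4 and incubated 30 min with compound. Grb2 was immunoprecipitated from 5 mg lysate with anti-Grb2 and protein A Sepharose. Proteins were resolved by 8–16% SDS-PAGE, and coprecipitated p185erbB-2 was detected by anti-phosphotyrosine Western blot. Single experiment, equal lysate amounts.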

For assay [3] the target is unchanged. The assay is described as follows: Inhibition of Grb2 SH2 domain binding by surface plasmon resonance. A digest of the protocol: as §1
Background: Surface plasmon resonance follows binding to a sensor surface in real time, without labels.

The target is the same in assay [4]. Described as §2. As to conditions: in the assay text read “cells” for “cell lysates”.
Assay [5] shares this target. Description: Inhibition of Grb2 SH2 domain binding.

Positions of bridges follow the written chain, without caps; N, C: chain ends. Non-standard residues stand in square brackets, D forms with d. Residues, ends and D or L forms follow the SMILES beside them. pY = N[C@@H](Cc1ccc(OP(=O)(O)O)cc1)C(=O)O Bounds are passed on as bounds.

T1 sequence (P62993 whole entry, the tested form may be a part): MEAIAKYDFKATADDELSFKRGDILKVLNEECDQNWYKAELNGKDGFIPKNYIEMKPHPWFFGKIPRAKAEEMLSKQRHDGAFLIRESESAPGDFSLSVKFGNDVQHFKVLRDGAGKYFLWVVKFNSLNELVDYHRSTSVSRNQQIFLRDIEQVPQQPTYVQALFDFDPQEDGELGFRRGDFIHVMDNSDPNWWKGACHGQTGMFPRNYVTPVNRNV

For `CC(=O)N[C@@H](Cc1ccc(C(F)(F)P(=O)(O)O)cc1)C(=O)NC1(C(=O)N[C@@H](CC(N)=O)C(=O)NCCCc2cccc3ccccc23)CCCCC1`, the IC50 (as a rule, the concentration at which inhibition is half-maximal) came to 80 nM in assay [1] and 500 nM in assay [2].
`CC(=O)N[C@@H](Cc1ccc(OP(=O)(O)O)cc1)C(=O)NC1(C(=O)N[C@@H](CC(N)=O)C(=O)NCCCc2cccc3ccccc23)CCCCC1` came in with an IC50 in assay [3] of 70 nM.
`CC(=O)N[C@@H](Cc1ccc(O)cc1)C(=O)NC1(C(=O)N[C@@H](CC(N)=O)C(=O)NCCCc2cccc3ccccc23)CCCCC1`: the IC50 in assay [4] is > 50000 nM.
Turning to `CC(=O)N[C@@H](Cc1ccc(CP(=O)(O)O)cc1)C(=O)NC1(C(=O)N[C@@H](CC(N)=O)C(=O)NCCCc2cccc3ccccc23)CCCCC1`, the IC50 in assay [1] was determined as 80 nM; in assay [2] it was 500 nM.
`CC(=O)N[C@@H](Cc1ccc(OCC(=O)O)c(C(=O)O)c1)C(=O)NC1(C(=O)N[C@@H](CC(N)=O)C(=O)NCCCc2cccc3ccccc23)CCCCC1` displayed a half-inhibitory concentration (IC50) in assay [1] of 6700 nM.
The compound `CC(=O)N[C@@H](Cc1ccc(OP(=O)(O)O)cc1)C(=O)NC1(C(=O)N[C@@H](CC(N)=O)C(=O)NCCCc2c(O)ccc3ccccc23)CCCCC1` displayed an IC50 in assay [5] of 11 nM.
As for `CC(=O)N[C@@H](Cc1ccc(OCC(=O)O)c(OCC(=O)O)c1)C(=O)NC1(C(=O)N[C@@H](CC(N)=O)C(=O)NCCCc2cccc3ccccc23)CCCCC1`, the 50% inhibitory concentration (IC50) in assay [1] was > 100000 nM.
Consider `NC(=O)C[C@H](NC(=O)C1(NC(=O)[C@H](Cc2ccc(OCC(=O)O)c(C(=O)O)c2)NC(=O)C(=O)O)CCCCC1)C(=O)NCCCc1cccc2ccccc12`, for which the values for the IC50 in assay [1] and in assay [2] were 1300 nM and 500 nM, respectively.
Compound `NC(=O)C[C@H](NC(=O)C1(NC(=O)[C@H](Cc2ccc(CP(=O)(O)O)cc2)NC(=O)C(=O)O)CCCCC1)C(=O)NCCCc1cccc2ccccc12` had a half-maximal inhibitory concentration (IC50) in assay [2] of 500 nM.
The compound `CC[C@H](C)[C@@H]1NC(=O)[C@H](Cc2ccc(OP(=O)(O)O)cc2)NC(=O)[C@@H](NC(C)=O)CSSC[C@@H](C(N)=O)NC(=O)[C@H](CC(N)=O)NC1=O` (Ac-C[pY]INC-NH2; disulfide 1-5) yielded a half-inhibitory concentration (IC50) in assay [5] of 370 nM.
On the same count and under the same terms, the value for `CC(C)[C@H](NC(=O)[C@H](CC(N)=O)NC(=O)[C@@H](NC(=O)[C@H](Cc1ccc(OP(=O)(O)O)cc1)NC(=O)[C@H](CO)NC(=O)[C@@H]1CCCN1C(=O)[C@H](CC(=O)O)NC(=O)[C@@H](N)CC(=O)O)C(C)C)C(=O)N[C@@H](CCC(N)=O)C(=O)O` (H-DDPS[pY]VNVQ-OH) was 1300 nM.
